The structures appear in SMILES notation. In brackets after ≈: the same amount, converted by molar mass. Activity calls are given as the source filed them. The rule behind the calls is not given here.

The subject of data set [1] is Pseudomonas aeruginosa. Briefly: Antibacterial activity against Pseudomonas aeruginosa PAO1 by Etest. Type of data set: functional. The method in brief: (§1)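 Etest strips were applied on Mueller-Hinton agar following the manufacturer's recommendations. For PAOΔmutS, the MIC read was that of the main population, ignoring resistant colonies growing within the inhibition ellipse.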

Data set [2] relates to Pseudomonas aeruginosa. Briefly: Antibacterial activity against Pseudomonas aeruginosa PAOdeltamutS by Etest. Type of data set: functional. The method in brief: as §1
In data set [3] the test system is Mus musculus. Briefly: fCmax in Pseudomonas aeruginosa PAO1 infected C57BL/6J mouse at 70 mg/kg, ip administered every 3 hrs. Type of data set: ADME, organism-based. Set-up: dose 70 mg/kg, route intraperitoneal. The note with it: in vivo.
The nature of data set [4]: Half life of free unbound fraction in Pseudomonas aeruginosa PAO1 infected C57BL/6J mouse at 70 mg/kg, ip administered every 3 hrs. The note with it: in vivo, read-out: t1/2 unbound fraction (converted). Set-up: dose 70 mg/kg, route intraperitoneal. Type of data set: ADME, organism-based.
Data set [5] concerns Mus musculus. Briefly: fAUC (0 to 24 hrs) in Pseudomonas aeruginosa PAO1 infected C57BL/6J mouse at 70 mg/kg, ip administered every 3 hrs. Type of data set: ADME, organism-based. The arrangement: dose 70 mg/kg, route intraperitoneal. The note with it: in vivo.
A short description of data set [6]: fAUC (0 to 24 hrs)/MIC ratio in Pseudomonas aeruginosa PAO1 infected C57BL/6J mouse at 70 mg/kg, ip administered every 3 hrs. The note with it: route intraperitoneal. Type of data set: functional.
Data set [7] is described as follows: fAUC (0 to 24 hrs)/MIC ratio in Pseudomonas aeruginosa PAOdeltamutS infected C57BL/6J mouse at 70 mg/kg, ip administered every 3 hrs. Type of data set: functional. Particulars: route intraperitoneal.
A short description of data set [8]: fCmax/MIC ratio in Pseudomonas aeruginosa PAO1 infected C57BL/6J mouse at 70 mg/kg, ip administered every 3 hrs. Type of data set: functional. Particulars: route intraperitoneal.
The nature of data set [9]: fCmax/MIC ratio in Pseudomonas aeruginosa PAOdeltamutS infected C57BL/6J mouse at 70 mg/kg, ip administered every 3 hrs. Type of data set: functional. Particulars: route intraperitoneal.
For data set [10], the system named is Pseudomonas aeruginosa. Briefly: f%T>MIC in Pseudomonas aeruginosa PAO1 infected C57BL/6J mouse at 70 mg/kg, ip administered every 3 hrs. Type of data set: functional. The note with it: route intraperitoneal.
Data set [11] has as its system Pseudomonas aeruginosa. Briefly: Antibacterial activity against Pseudomonas aeruginosa PAO1 infected in C57BL/6J mouse assessed as mortality at 70 mg/kg, ip administered every 3 hrs. Type of data set: functional. Particulars: route intraperitoneal. The method in brief: (§2)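 Female C57BL/6J mice (20–25 g) were infected transtracheally under ketamine/xylazine with about 2 × 10⁴ agarose-bead-embedded cells. Beginning 24 h later, they received ceftazidime 70 mg/kg every 3 h or a sterile water placebo for 3 days. There were 30 mice per group from two independent experiments of 15. Mortality was recorded as the percentage of animals per group.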

Data set [12] concerns Pseudomonas aeruginosa. Briefly: Antibacterial activity against Pseudomonas aeruginosa PAOdeltamutS infected in C57BL/6J mouse assessed as mortality at 70 mg/kg, ip administered every 3 hrs. Particulars: route intraperitoneal. Type of data set: functional. The method in brief: as §2
The subject of data set [13] is Pseudomonas aeruginosa. Briefly: Antibacterial activity against Pseudomonas aeruginosa PAO1 infected in C57BL/6J mouse assessed as lung bacterial count at 70 mg/kg, ip administered every 3 hrs. Type of data set: functional, organism-based. Set-up: dose 70 mg/kg. The method in brief: (§3)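 Female C57BL/6J mice (20–25 g) were anesthetized with ketamine/xylazine ip. They were inoculated transtracheally with about 2 × 10⁴ cells embedded in agarose beads. Ceftazidime 70 mg/kg every 3 h (or sterile water placebo) started 24 h after inoculation and ran for 3 days, 30 mice per group in two experiments. Lungs were taken 24 h after treatment ended, homogenized in saline, diluted 1/10 serially and plated on MHA; median counts were reported.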

The test system of data set [14] is Pseudomonas aeruginosa. Briefly: Antibacterial activity against Pseudomonas aeruginosa PAOdeltamutS infected in C57BL/6J mouse assessed as lung bacterial count at 70 mg/kg, ip administered every 3 hrs. Type of data set: functional, organism-based. The arrangement: dose 70 mg/kg. The method in brief:
as §3

Data set [15] has as its system Mus musculus. Briefly: fCmax in Pseudomonas aeruginosa PAO1 infected C57BL/6J mouse at 10 mg/kg, ip administered every 6 hrs. Type of data set: ADME, organism-based. Set-up: dose 10 mg/kg, route intraperitoneal. The note with it: in vivo.
The nature of data set [16]: Half life of free unbound fraction in Pseudomonas aeruginosa PAO1 infected C57BL/6J mouse at 10 mg/kg, ip administered every 6 hrs. Type of data set: ADME, organism-based. Set-up: dose 10 mg/kg, route intraperitoneal. Particulars: in vivo, read-out: t1/2 unbound fraction (converted).
The test system of data set [17] is Mus musculus. Briefly: fAUC (0 to 24 hrs) in Pseudomonas aeruginosa PAO1 infected C57BL/6J mouse at 10 mg/kg, ip administered every 6 hrs. Type of data set: ADME, organism-based. The arrangement: dose 10 mg/kg, route intraperitoneal. The note with it: in vivo.
Data set [18] is described as follows: fAUC (0 to 24 hrs)/MIC ratio in Pseudomonas aeruginosa PAO1 infected C57BL/6J mouse at 10 mg/kg, ip administered every 6 hrs. Type of data set: functional. The note with it: route intraperitoneal.
Data set [19] in a line: fAUC (0 to 24 hrs)/MIC ratio in Pseudomonas aeruginosa PAOdeltamutS infected C57BL/6J mouse at 10 mg/kg, ip administered every 6 hrs. Type of data set: functional. The note with it: route intraperitoneal.
The nature of data set [20]: fCmax/MIC ratio in Pseudomonas aeruginosa PAO1 infected C57BL/6J mouse at 10 mg/kg, ip administered every 6 hrs. Type of data set: functional. The note with it: route intraperitoneal.
Data set [21] can be described thus: fCmax/MIC ratio in Pseudomonas aeruginosa PAOdeltamutS infected C57BL/6J mouse at 10 mg/kg, ip administered every 6 hrs. Type of data set: functional. The note with it: route intraperitoneal.
Data set [22] relates to Pseudomonas aeruginosa. Briefly: Antibacterial activity against Pseudomonas aeruginosa PAO1 infected in C57BL/6J mouse assessed as mortality at 10 mg/kg, ip administered every 6 hrs. Type of data set: functional. The note with it: route intraperitoneal.
Data set [23] concerns Pseudomonas aeruginosa. Briefly: Antibacterial activity against Pseudomonas aeruginosa PAOdeltamutS infected in C57BL/6J mouse assessed as mortality at 10 mg/kg, ip administered every 6 hrs. Type of data set: functional. The note with it: route intraperitoneal.
Data set [24] concerns Pseudomonas aeruginosa. Briefly: Antibacterial activity against Pseudomonas aeruginosa PAO1 infected in C57BL/6J mouse assessed as lung bacterial count at 10 mg/kg, ip administered every 6 hrs. Type of data set: functional, organism-based. Set-up: dose 10 mg/kg.
Data set [25] relates to Pseudomonas aeruginosa. Briefly: Antibacterial activity against Pseudomonas aeruginosa PAOdeltamutS infected in C57BL/6J mouse assessed as lung bacterial count at 10 mg/kg, ip administered every 6 hrs. The arrangement: dose 10 mg/kg. Type of data set: functional, organism-based.
In data set [26] the test system is Pseudomonas aeruginosa. Briefly: Antibacterial activity against Pseudomonas aeruginosa PAO1 infected in C57BL/6J mouse assessed as mortality at 20 mg/kg, ip administered every 6 hrs. Type of data set: functional. The note with it: route intraperitoneal.
Data set [27] concerns Pseudomonas aeruginosa. Briefly: Antibacterial activity against Pseudomonas aeruginosa PAOdeltamutS infected in C57BL/6J mouse assessed as mortality at 20 mg/kg, ip administered every 6 hrs. Type of data set: functional. The note with it: route intraperitoneal.

As to `O=C(N[C@H](CO)[C@H](O)c1ccc([N+](=O)[O-])cc1)C(Cl)Cl` [CHLORAMPHENICOL], the MIC against Pseudomonas aeruginosa [1] and against Pseudomonas aeruginosa [2] was 32 µg/mL (≈ 99 µM) in each case.

For the molecule `CN(C)[C@@H]1C(O)=C(C(N)=O)C(=O)[C@@]2(O)C(O)=C3C(=O)c4c(O)cccc4[C@@](C)(O)[C@H]3C[C@@H]12` [TETRACYCLINE], the minimal inhibitory concentration (MIC) in the data set on Pseudomonas aeruginosa [1] and in the data set with Pseudomonas aeruginosa [2] was 24 µg/mL (≈ 54 µM) in each case.

For `CC(C)(O/N=C(\C(=O)N[C@@H]1C(=O)N2C(C(=O)[O-])=C(C[n+]3ccccc3)CS[C@H]12)c1csc(N)n1)C(=O)O` [CEFTAZIDIME], the results for the fc max (in the data set with Mus musculus [3]; in data set [8]; in data set [9]) were 183.1 mg/L, 183 and 183, respectively. The half-life in data set [4] was 24 min. The molecule also showed a fAUC with Mus musculus [5] of 593.6 µg·h/mL. Also, the MIC in the data set with Pseudomonas aeruginosa [1] and in the data set with Pseudomonas aeruginosa [2] was 1 µg/mL (≈ 1.83 µM) each time. Moreover, the fAUC/MIC in data set [6] and in data set [7] was 594 each time. Besides, the “f %t > MIC” value in the data set on Pseudomonas aeruginosa [10] came out at 54%. Besides, the values for the mortality at 70 mg/kg in the data set on Pseudomonas aeruginosa [11] and in the data set on Pseudomonas aeruginosa [12] were 56.7% and 43.3%, respectively. Moreover, the outcome with Pseudomonas aeruginosa [13] and in the data set on Pseudomonas aeruginosa [14] was Active.

For `CO/N=C(\C(=O)N[C@@H]1C(=O)N2C(C(=O)[O-])=C(C[N+]3(C)CCCC3)CS[C@H]12)c1csc(N)n1`, the MIC in the data set on Pseudomonas aeruginosa [1] and against Pseudomonas aeruginosa [2] was 1 µg/mL (≈ 2.08 µM) throughout.

`C[C@H]1[C@H](NC(=O)/C(=N\OC(C)(C)C(=O)O)c2csc(N)n2)C(=O)N1S(=O)(=O)O` [AZTREONAM]: the MIC against Pseudomonas aeruginosa [1] and in the data set with Pseudomonas aeruginosa [2] was 1.5 µg/mL (≈ 3.44 µM) throughout.

In turn, `NC[C@H]1O[C@H](O[C@H]2[C@H](O)[C@@H](O[C@H]3O[C@H](CO)[C@@H](O)[C@H](N)[C@H]3O)[C@H](N)C[C@@H]2N)[C@H](N)C[C@@H]1O` [TOBRAMYCIN] returned a fc max in the data set with Mus musculus [15] of 19.07 mg/L. Further, the half-life in [16] is 33 min. The fAUC in the data set with Mus musculus [17] is 42.96 µg·h/mL. The minimum inhibitory concentration (MIC) in the data set on Pseudomonas aeruginosa [1] and in the data set on Pseudomonas aeruginosa [2] was 1 µg/mL (≈ 2.14 µM) throughout. The fAUC/MIC in data set [18] and in data set [19] was 43 throughout. The “fc max/MIC” value in data set [20] and in data set [21] was 19 each time. In addition, the figures for the mortality at 10 mg/kg in the data set on Pseudomonas aeruginosa [22] and in the data set on Pseudomonas aeruginosa [23] were 66.7% and 60%, respectively. Also, the “f %t > MIC” value with Pseudomonas aeruginosa [24] and with Pseudomonas aeruginosa [25] was “Active” in each case.

Consider `O=C(O)c1cn(C2CC2)c2cc(N3CCNCC3)c(F)cc2c1=O` [CIPROFLOXACIN], for which the mortality at 20 mg/kg with Pseudomonas aeruginosa [26] and in the data set with Pseudomonas aeruginosa [27] was 26.7% throughout. Also, in the data set on Pseudomonas aeruginosa [2], 0.12 µg/mL (≈ 0.362 µM) was the least that counted as inhibitory (MIC).

`C[C@@H](O)[C@H]1C(=O)N2C(C(=O)O)=C(SCCNC=N)C[C@H]12` [IMIPENEM ANHYDROUS]: the MIC against Pseudomonas aeruginosa [1] and in the data set with Pseudomonas aeruginosa [2] was 1.5 µg/mL (≈ 5.01 µM) each time.

Consider `C[C@@H](O)[C@H]1C(=O)N2C(C(=O)O)=C(S[C@@H]3CN[C@H](C(=O)N(C)C)C3)[C@H](C)[C@H]12` [MEROPENEM], for which the figures for the MIC in the data set on Pseudomonas aeruginosa [1] and in the data set with Pseudomonas aeruginosa [2] were 0.5 µg/mL (≈ 1.3 µM) and 0.75 µg/mL (≈ 1.96 µM), respectively.

For the origin of these results see ChEMBL document CHEMBL1156416, “Influence of high mutation rates on the mechanisms and dynamics of in vitro and in vivo resistance development to single or combined antipseudomonal agents” (Antimicrob Agents Chemother, 2007).
